Results published in ChEMBL document CHEMBL1132178, “5-Amino-1-(chloromethyl)-1,2-dihydro-3H-benz[e]indoles: relationships between structure and cytotoxicity for analogues bearing different DNA minor groove binding subunits” (J Med Chem, 1999).

How the values were obtained:
EMT6 = assay: Tested for growth inhibition against EMT6 tumor cell line(murine mammary carcinoma).; assay type: functional, cell-based, Mus musculus
How it was run: (§1)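 Log-phase cultures seeded in 96-well plates (200 AA8, 300 UV4 or 50 EMT6 cells/well), drug added after 24 h. Aerobic 4 h exposure at 37 °C under 5% CO2, then washed and regrown 4 days. Cell density read by sulforhodamine B staining. IC50 is the concentration giving 50% growth inhibition versus same-plate controls; mean of 2–5 determinations ± SEM.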

CHO-AA8 = assay: Tested for growth inhibition against AA8 tumor cell line(chinese hamster ovary).; assay type: functional, cell-based, Cricetulus griseus; how it was run: as §1
UV4 = assay: The compound was tested for growth inhibition against UV4 tumor cell line(chinese hamster ovary).; assay type: functional, cell-based, Cricetulus griseus; how it was run: as §1
SK-OV-3 = assay: Tested for growth inhibition against SKOV3 tumor cell line(human ovarian).; assay type: functional, cell-based
How it was run: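 Log-phase cultures of 600 SKOV3 cells/well in 96-well plates, drug added after 24 h. Aerobic 4 h exposure at 37 °C under 5% CO2, then washed and regrown 5 days. Growth read by sulforhodamine B staining. IC50 is the concentration giving 50% inhibition relative to same-plate controls; average of 2–5 determinations ± SEM.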

CN(C)CCOc1ccc(/C=C/C(=O)N2CC(CCl)c3c2cc(N)c2ccccc32)cc1 (stereo unspecified)
IC50 (EMT6; Mus musculus, EMT6): 0.63 nM
IC50 (CHO-AA8; Cricetulus griseus, CHO-AA8): 1.5 nM
IC50 (UV4; Cricetulus griseus, UV4): 0.56 nM
IC50 (SK-OV-3; Homo sapiens, SK-OV-3): 1.9 nM

Nc1cc2c(c3ccccc13)C(CCl)CN2C(=O)c1cc2cc(NC(=O)c3cc4ccccc4o3)ccc2[nH]1 (stereo unspecified)
IC50 (EMT6; Mus musculus, EMT6): 1.3 nM
IC50 (CHO-AA8; Cricetulus griseus, CHO-AA8): 2 nM
IC50 (UV4; Cricetulus griseus, UV4): 1.5 nM
IC50 (SK-OV-3; Homo sapiens, SK-OV-3): 3.5 nM

COc1cc2cc(C(=O)N3CC(CCl)c4c3cc(N)c3ccccc43)[nH]c2c(OC)c1OC (single isomer, unassigned; (-))
IC50 (EMT6; emt6): 7 nM
IC50 (CHO-AA8; cho-aa8): 14 nM
IC50 (UV4; uv4): 2.7 nM
IC50 (SK-OV-3; sk-ov-3): 7.9 nM

COc1ccc(/C=C/C(=O)N2CC(CCl)c3c2cc(N)c2ccccc32)cc1 (stereo unspecified)
IC50 (EMT6; Mus musculus, EMT6): 0.089 nM
IC50 (CHO-AA8; Cricetulus griseus, CHO-AA8): 0.09 nM
IC50 (UV4; Cricetulus griseus, UV4): 0.058 nM
IC50 (SK-OV-3; Homo sapiens, SK-OV-3): 0.24 nM

COc1ccc2[nH]c(C(=O)N3CC(CCl)c4c3cc(N)c3ccccc43)cc2c1 (stereo unspecified)
IC50 (EMT6; Mus musculus, EMT6): 0.98 nM
IC50 (CHO-AA8; Cricetulus griseus, CHO-AA8): 1.3 nM
IC50 (UV4; Cricetulus griseus, UV4): 0.84 nM
IC50 (SK-OV-3; Homo sapiens, SK-OV-3): 1.86 nM

COc1cc(OCCN(C)C)c2[nH]c(C(=O)N3CC(CCl)c4c3cc(N)c3ccccc43)cc2c1 (stereo unspecified)
IC50 (EMT6; Mus musculus, EMT6): 1.9 nM
IC50 (CHO-AA8; Cricetulus griseus, CHO-AA8): 3.7 nM
IC50 (UV4; Cricetulus griseus, UV4): 1.9 nM
IC50 (SK-OV-3; Homo sapiens, SK-OV-3): 4.2 nM

CC(=O)Nc1ccc2[nH]c(C(=O)N3CC(CCl)c4c3cc(N)c3ccccc43)cc2c1 (stereo unspecified)
IC50 (EMT6; Mus musculus, EMT6): 5.2 nM
IC50 (CHO-AA8; Cricetulus griseus, CHO-AA8): 12.5 nM
IC50 (UV4; Cricetulus griseus, UV4): 7.6 nM
IC50 (SK-OV-3; Homo sapiens, SK-OV-3): 17.3 nM

COc1cccc(/C=C/C(=O)N2CC(CCl)c3c2cc(N)c2ccccc32)c1 (stereo unspecified)
IC50 (EMT6; Mus musculus, EMT6): 0.63 nM
IC50 (CHO-AA8; Cricetulus griseus, CHO-AA8): 0.37 nM
IC50 (UV4; Cricetulus griseus, UV4): 0.42 nM
IC50 (SK-OV-3; Homo sapiens, SK-OV-3): 0.68 nM

COc1cc2cc(C(=O)N3CC(CCl)c4c3cc(N)c3ccccc43)[nH]c2c(OC)c1OC (single isomer, unassigned; (+))
IC50 (EMT6; emt6): 0.13 nM
IC50 (CHO-AA8; cho-aa8): 0.21 nM
IC50 (UV4; uv4): 0.14 nM
IC50 (SK-OV-3; sk-ov-3): 0.54 nM

COc1cc2cc(C(=O)N3CC(CCl)c4c3cc(N)c3ccccc43)[nH]c2cc1OCCN(C)C (stereo unspecified)
IC50 (EMT6; Mus musculus, EMT6): 2 nM
IC50 (CHO-AA8; Cricetulus griseus, CHO-AA8): 3.6 nM
IC50 (UV4; Cricetulus griseus, UV4): 2.1 nM
IC50 (SK-OV-3; Homo sapiens, SK-OV-3): 5.3 nM

COc1cc2cc(C(=O)N3CC(COS(C)(=O)=O)c4c3cc(N)c3ccccc43)[nH]c2c(OC)c1OC (stereo unspecified)
IC50 (EMT6; Mus musculus, EMT6): 0.4 nM
IC50 (CHO-AA8; Cricetulus griseus, CHO-AA8): 0.48 nM
IC50 (UV4; Cricetulus griseus, UV4): 0.46 nM
IC50 (SK-OV-3; Homo sapiens, SK-OV-3): 1.2 nM

CCCC(=O)Nc1cc(/C=C/C(=O)N2CC(CCl)c3c2cc(N)c2ccccc32)n(C)c1 (stereo unspecified)
IC50 (EMT6; Mus musculus, EMT6): 5.9 nM
IC50 (CHO-AA8; Cricetulus griseus, CHO-AA8): 31 nM
IC50 (UV4; Cricetulus griseus, UV4): 16 nM
IC50 (SK-OV-3; Homo sapiens, SK-OV-3): 22 nM

CC(=O)Nc1ccc(/C=C/C(=O)N2CC(CCl)c3c2cc(N)c2ccccc32)cc1 (stereo unspecified)
IC50 (EMT6; Mus musculus, EMT6): 1.2 nM
IC50 (CHO-AA8; Cricetulus griseus, CHO-AA8): 2.6 nM
IC50 (UV4; Cricetulus griseus, UV4): 1.4 nM
IC50 (SK-OV-3; Homo sapiens, SK-OV-3): 2.7 nM

COc1ccc2[nH]c(/C=C/C(=O)N3CC(CCl)c4c3cc(N)c3ccccc43)cc2c1 (stereo unspecified)
IC50 (EMT6; Mus musculus, EMT6): 0.23 nM
IC50 (CHO-AA8; Cricetulus griseus, CHO-AA8): 0.28 nM
IC50 (UV4; Cricetulus griseus, UV4): 0.22 nM
IC50 (SK-OV-3; Homo sapiens, SK-OV-3): 0.48 nM

CC(=O)Nc1cc(C(=O)Nc2cc(C(=O)N3CC(CCl)c4c3cc(N)c3ccccc43)nn2C)nn1C (stereo unspecified)
IC50 (EMT6; Mus musculus, EMT6): 212 nM
IC50 (CHO-AA8; Cricetulus griseus, CHO-AA8): 374 nM
IC50 (UV4; Cricetulus griseus, UV4): 253 nM
IC50 (SK-OV-3; Homo sapiens, SK-OV-3): 49 nM

CC(=O)Nc1cc(/C=C/C(=O)N2CC(CCl)c3c2cc(N)c2ccccc32)n(C)n1 (stereo unspecified)
IC50 (EMT6; Mus musculus, EMT6): 4.9 nM
IC50 (CHO-AA8; Cricetulus griseus, CHO-AA8): 10.7 nM
IC50 (UV4; Cricetulus griseus, UV4): 5.4 nM
IC50 (SK-OV-3; Homo sapiens, SK-OV-3): 13 nM

Nc1ccc2[nH]c(C(=O)N3CC(CCl)c4c3cc(N)c3ccccc43)cc2c1 (stereo unspecified)
IC50 (EMT6; Mus musculus, EMT6): 0.83 nM
IC50 (CHO-AA8; Cricetulus griseus, CHO-AA8): 2.5 nM
IC50 (UV4; Cricetulus griseus, UV4): 1.1 nM
IC50 (SK-OV-3; Homo sapiens, SK-OV-3): 3 nM

CN(C)CCOc1ccc2[nH]c(C(=O)N3CC(CCl)c4c3cc(N)c3ccccc43)cc2c1 (stereo unspecified)
IC50 (EMT6; Mus musculus, EMT6): 1.3 nM
IC50 (CHO-AA8; Cricetulus griseus, CHO-AA8): 4.1 nM
IC50 (UV4; Cricetulus griseus, UV4): 1.7 nM
IC50 (SK-OV-3; Homo sapiens, SK-OV-3): 7 nM

CC(=O)Nc1cccc(/C=C/C(=O)N2CC(CCl)c3c2cc(N)c2ccccc32)c1 (stereo unspecified)
IC50 (EMT6; Mus musculus, EMT6): 0.86 nM
IC50 (CHO-AA8; Cricetulus griseus, CHO-AA8): 2.7 nM
IC50 (UV4; Cricetulus griseus, UV4): 1.5 nM
IC50 (SK-OV-3; Homo sapiens, SK-OV-3): 1.5 nM
